Legend:
Homo sapiens [1] = assay: Effect on sleep parameter in insomnia patient assessed as total sleep time at 30 mg, po administered two consecutive nights 90 mins prior to sleep by polysomnography; format: functional
Homo sapiens [2] = assay: Effect on sleep parameter in insomnia patient assessed as latency to persistent sleep time at 60 mg, po administered two consecutive nights 90 mins prior to sleep by polysomnography; format: functional
[3] = (§1) Apparent half life of the compound in human; format: ADME, organism-based; details: in vivo, read-out: t1/2(app) (converted)
Homo sapiens [4] = assay: Effect on sleep parameter in insomnia patient assessed as total sleep time at 10 mg, po administered two consecutive nights 90 mins prior to sleep by polysomnography; format: functional
Homo sapiens [5] = assay: Effect on sleep parameter in insomnia patient assessed as wake after sleep onset time at 10 mg, po administered two consecutive nights 90 mins prior to sleep by polysomnography; format: functional
Plasma [6] = assay: Drug metabolism in human plasma assessed as (S)-2-(2-((1-(5-(4-fluorophenyl)-2-methylthiazole-4-carbonyl)piperidin-2-yl)methylcarbamoyl)-6-hydroxyphenyl)acetic acid formation at 30 mg, po by LSC analysis; format: ADME, organism-based; details: in vivo
Summary of the method: (§2)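 Eight healthy subjects received a single 30 mg oral dose of radiolabeled compound. Plasma extracts were profiled for metabolites, each expressed as a percentage of the radioactive dose.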

Plasma [7] = assay: Drug metabolism in human plasma assessed as 2-(((S)-1-(5-(4-fluorophenyl)-2-methylthiazole-4-carbonyl)piperidin-2-yl)methyl)-3,5-dihydroxy-3,4-dihydroisoquinolin-1(2H)-one formation at 30 mg, po by LSC analysis; format: ADME, organism-based; details: in vivo; summary of the method: as §2
Homo sapiens [8] = assay: Effect on sleep parameter in insomnia patient assessed as latency to persistent sleep time at 30 mg, po administered two consecutive nights 90 mins prior to sleep by polysomnography; format: functional
Homo sapiens [9] = assay: Effect on sleep parameter in insomnia patient assessed as total sleep time at 60 mg, po administered two consecutive nights 90 mins prior to sleep by polysomnography; format: functional
Homo sapiens [10] = assay: Effect on sleep parameter in insomnia patient assessed as sleep efficiency at 10 mg, po administered two consecutive nights 90 mins prior to sleep by polysomnography; format: functional
Homo sapiens [11] = assay: Effect on sleep parameter in insomnia patient assessed as sleep efficiency at 60 mg, po administered two consecutive nights 90 mins prior to sleep by polysomnography; format: functional
[12] = Half life in human plasma; format: ADME, organism-based
Homo sapiens [13] = assay: Effect on sleep parameter in insomnia patient assessed as latency to persistent sleep time at 10 mg, po administered two consecutive nights 90 mins prior to sleep by polysomnography; format: functional
Homo sapiens [14] = assay: Effect on sleep parameter in insomnia patient assessed as wake after sleep onset time at 60 mg, po administered two consecutive nights 90 mins prior to sleep by polysomnography; format: functional
Homo sapiens [15] = assay: Effect on sleep parameter in insomnia patient assessed as wake after sleep onset time at 30 mg, po administered two consecutive nights 90 mins prior to sleep by polysomnography; format: functional
Homo sapiens [16] = assay: Effect on sleep parameter in insomnia patient assessed as sleep efficiency at 30 mg, po administered two consecutive nights 90 mins prior to sleep by polysomnography; format: functional
Homo sapiens [17] = organism: Homo sapiens; assay: as §1; format: ADME, organism-based; details: in vivo

| half-life [3] | Drug metabolism (Plasma [6]) | Drug metabolism (Plasma [7]) | half-life [12] | t1/2(app) (Homo sapiens [17]) | SMILES | Time (Homo sapiens [1]) | Time (Homo sapiens [2]) | Time (Homo sapiens [4]) | Time (Homo sapiens [5]) | Time (Homo sapiens [8]) | Time (Homo sapiens [9]) | Activity (Homo sapiens [10]) | Activity (Homo sapiens [11]) | Time (Homo sapiens [13]) | Time (Homo sapiens [14]) | Time (Homo sapiens [15]) | Activity (Homo sapiens [16]) |
| --- | --- | --- | --- | --- | --- | --- | --- | --- | --- | --- | --- | --- | --- | --- | --- | --- | --- |
| 300 min | 11 %ID | 2 %ID | 240 min | – | Cc1nc(C(=O)N2CCCC[C@H]2CNC(=O)c2cccc3occc23)c(-c2ccc(F)cc2)s1 (stereo in doubt; form 1) [SB-649868] | 49.7 min | -43.7 min | 22.4 min | 3.2 min | -33 min | 69.8 min | 4.7% | 14.6% | -26.1 min | -29 min | -18.4 min | 10.4% |
| – | – | – | – | 39 h | Cc1nc(C(=O)N2CCCC[C@H]2CNC(=O)c2cccc3occc23)c(-c2ccc(F)cc2)s1 (stereo in doubt; form 2) [SB-649868] | – | – | – | – | – | – | – | – | – | – | – | – |

Reference: ChEMBL document CHEMBL3769367, “Orexin Receptor Antagonists: New Therapeutic Agents for the Treatment of Insomnia” (J Med Chem, 2016)
